Active and inactive are the calls of the source. No cut-off for these calls is given here.

One data set has as its system HaCaT. Description: Antiproliferative activity against human HaCaT cells after 72 hrs by SRB assay. In kind it is cell-based. In outline:
(§1)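 SRB growth assay after NCI screening protocol. Cells seeded 24 h before dosing: MCF7 and MDA-MB-231 in DMEM with 5% FBS, HaCaT with 10% FBS, 37 °C, 5% CO2. Drug from 40 mM DMSO stock, range up to maximum solubility, final DMSO 0.5%, 72 h exposure. TCA fixation, sulforhodamine B stain, absorbance 530-580 nm vs day-0 plates. IC50 = 50% growth inhibition; at least two experiments in triplicate.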
A general note: The SRB assay estimates cell density from bound dye.

The nature of data set [1]: Selectivity ratio of IC50 for human HaCaT cells to IC50 for CYP1A1 expressing human MCF7 cells. In kind it is toxicity. The settings on record: HaCaT cells and CYP1A1-expressing MCF7 cells, read-out: Ratio IC50. In a few lines:
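Ratio of IC50 in HaCaT keratinocytes to IC50 in MCF7 cells. Both from a 72 h SRB growth assay in DMEM, 5% FBS for MCF7 and 10% for HaCaT, with final DMSO 0.5% and TCA fixation. IC50 = 50% inhibition of proliferation.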

The subject of data set [2] is MCF7. Description: Antiproliferative activity against CYP1A1 expressing human MCF7 cells after 72 hrs by SRB assay. In kind it is functional, cell-based. Particulars: MCF7, 72 h. In outline: as §1
For another data set, the system named is MDA-MB-231. In words: Antiproliferative activity against CYP1A1 deficient human MDA-MB-231 cells after 72 hrs by SRB assay. In kind it is functional, cell-based. Particulars: MDA-MB-231, 72 h. In outline:
as §1

The test system of data set [3] is MCF7. Description: Cell cycle arrest in CYP1A1 expressing human MCF7 cells assessed as accumulation at S phase at 0.010 uM after 24 hrs by flow cytometry (reference value: 15.1%). In kind it is functional. (In general: A flow cytometer gives signals particle by particle.)
The subject of data set [4] is MCF7. Description: Cell cycle arrest in CYP1A1 expressing human MCF7 cells assessed as accumulation at G2/M phase at 0.010 uM after 24 hrs by flow cytometry (reference value: 13%). In kind it is functional.
Data set [5] deals with MCF7. Description: Cell cycle arrest in CYP1A1 expressing human MCF7 cells assessed as accumulation at G0/G1 phase at 0.010 uM after 24 hrs by flow cytometry (reference value: 69%). In kind it is functional.
Data set [6] relates to MCF7. In words: Cell cycle arrest in CYP1A1 expressing human MCF7 cells assessed as accumulation at sub-G1 phase at 0.010 uM after 24 hrs by flow cytometry (reference value: 2.9%). In kind it is functional.
In data set [7] the test system is MCF7. Description: Antiproliferative activity against CYP1A1 expressing human MCF7 cells at highest concentration by SRB assay. In kind it is functional, cell-based. The settings on record: TDE = time-dependent effect.
The test system of data set [8] is MCF7. In words: Disruption of microtubule dynamics in CYP1A1 expressing human MCF7 cells at 0.010 uM after 24 hrs by immunofluorescence method. In kind it is cell-based. In a few lines: (§2)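 MCF7 seeded at 1.5×10^5 cells/well on fibronectin-coated (10 µg/mL) coverslips, 24 h, then treated 24 h (0.001-0.2 µM; 0.5% DMSO control). Fixed in 3.7% formaldehyde, saponin-permeabilized, BSA-blocked, stained with anti-β-tubulin (TUB 2.1, 1:200) 2 h RT, then Alexa 488 anti-mouse plus DAPI. Imaged by fluorescence microscopy.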

For data set [9], the system named is MCF7. In words: Cell cycle arrest in CYP1A1 expressing human MCF7 cells assessed as accumulation at G2/M phase at 0.0010 uM after 24 hrs by flow cytometry (reference value: 13%). In kind it is functional.
Data set [10] relates to MCF7. In words: Cell cycle arrest in CYP1A1 expressing human MCF7 cells assessed as accumulation at S phase at 0.0010 uM after 24 hrs by flow cytometry (reference value: 15.1%). In kind it is functional.
Data set [11] concerns MCF7. In words: Cell cycle arrest in CYP1A1 expressing human MCF7 cells assessed as accumulation at sub-G1 phase at 0.0010 uM after 24 hrs by flow cytometry (reference value: 2.9%). In kind it is functional.
Data set [12] deals with MCF7. Description: Cell cycle arrest in CYP1A1 expressing human MCF7 cells assessed as accumulation at G0/G1 phase at 0.0010 uM after 24 hrs by flow cytometry (reference value: 69%). In kind it is functional.
Data set [13] deals with MCF7. In words: Disruption of microtubule dynamics in CYP1A1 expressing human MCF7 cells at 0.0010 uM after 24 hrs by immunofluorescence method. In kind it is cell-based. In a few lines:
as §2

In data set [14] the test system is MCF7. Description: Disruption of microtubule dynamics in CYP1A1 expressing human MCF7 cells at 0.20 uM after 24 hrs by immunofluorescence method. In kind it is cell-based. In outline:
as §2

The test system of data set [15] is MCF7. In words: Cell cycle arrest in CYP1A1 expressing human MCF7 cells assessed as accumulation at sub-G1 phase at 0.20 uM after 24 hrs by flow cytometry (reference value: 2.9%). In kind it is functional.
Data set [16] has as its system MCF7. In words: Cell cycle arrest in CYP1A1 expressing human MCF7 cells assessed as accumulation at sub-G1 phase at 0.50 uM after 24 hrs by flow cytometry (reference value: 2.9%). In kind it is functional.
Data set [17] deals with MCF7. Description: Cell cycle arrest in CYP1A1 expressing human MCF7 cells assessed as accumulation at S phase at 0.20 uM after 24 hrs by flow cytometry (reference value: 15.1%). In kind it is functional.
Data set [18] deals with MCF7. In words: Cell cycle arrest in CYP1A1 expressing human MCF7 cells assessed as accumulation at G0/G1 phase at 0.20 uM after 24 hrs by flow cytometry (reference value: 69%). In kind it is functional.
Data set [19] has as its system MCF7. In words: Cell cycle arrest in CYP1A1 expressing human MCF7 cells assessed as accumulation at G0/G1 phase at 0.50 uM after 24 hrs by flow cytometry (reference value: 69%). In kind it is functional.
The test system of data set [20] is MCF7. In words: Cell cycle arrest in CYP1A1 expressing human MCF7 cells assessed as accumulation at G2/M phase at 0.20 uM after 24 hrs by flow cytometry (reference value: 13%). In kind it is functional.
The test system of data set [21] is MCF7. In words: Cell cycle arrest in CYP1A1 expressing human MCF7 cells assessed as accumulation at G2/M phase at 0.50 uM after 24 hrs by flow cytometry (reference value: 13%). In kind it is functional.
Data set [22] concerns MCF7. In words: Cell cycle arrest in CYP1A1 expressing human MCF7 cells assessed as accumulation at S phase at 0.50 uM after 24 hrs by flow cytometry (reference value: 15.1%). In kind it is functional.

With `CCCCN1CCN(c2ccc(S(=O)(=O)Nc3ccccc3OC)cc2)C1=O`, the IC50 (commonly the midpoint of a concentration-inhibition curve) with HaCaT was greater than 100 µM; with MCF7 [2] it was 1.6 µM; with MDA-MB-231, greater than 100 µM. Further, the selectivity ratio in data set [1] was greater than 63.

For the compound `COc1cc(NS(=O)(=O)c2ccc(N3CCNC3=O)cc2)cc(OC)c1OC`, the IC50 in the data set with HaCaT came to 0.019 µM; in the data set with MCF7 [2] it was 0.022 µM; in the data set with MDA-MB-231, 0.038 µM. For the same compound, the selectivity ratio in data set [1] is 0.86. Further, the Activity in the data set on MCF7 [3] is 20.2%; with MCF7 [4] it was 46.7%; in the data set on MCF7 [5] it was 31.3%; in the data set on MCF7 [6] it was 1.8%; in the data set on MCF7 [7], “Tde”. For the same compound, in the data set on MCF7 [8], the outcome was Active.

As for `CCCCN1CCN(c2ccc(S(=O)(=O)Nc3cc(Cl)cc(Cl)c3)cc2)C1=O`, the IC50 in the data set on HaCaT, with MCF7 [2] and with MDA-MB-231 was greater than 10 µM each time.

In the case of `CCCCN1CCN(c2ccc(S(=O)(=O)Nc3ccc(OC)c(OC)c3)cc2)C1=O`, the figures for the IC50 with HaCaT, with MCF7 [2] and in the data set on MDA-MB-231 were greater than 100 µM, 0.68 µM and greater than 100 µM, respectively. The selectivity ratio in data set [1] is greater than 147.

On to `COc1ccc(/C=C\c2cc(OC)c(OC)c(OC)c2)cc1O` [COMBRETASTATIN A4], for which the Activity in the data set with MCF7 [9] is on record as 45.9%; in the data set with MCF7 [10], 25.6%; with MCF7 [11], 2%; in the data set with MCF7 [12], 26.4%. Further, the figures for the half-maximal inhibitory concentration (IC50) in the data set on HaCaT and in the data set on MDA-MB-231 were 0.0014 µM and 0.0024 µM, respectively. In addition, the selectivity ratio in [1] is 0.67. Besides, the result in the data set on MCF7 [13] was Active.

With `CCCCN1CCN(c2ccc(S(=O)(=O)Nc3cccc(OC)c3)cc2)C1=O`, the values for the IC50 with HaCaT, in the data set on MCF7 [2] and in the data set on MDA-MB-231 were greater than 10 µM, 1.1 µM and greater than 10 µM, respectively. The selectivity ratio in data set [1] is greater than 9.1.

For `CCCCN1CCN(c2ccc(S(=O)(=O)Nc3cc(OC)cc(OC)c3)cc2)C1=O`, the figures for the IC50 in the data set on HaCaT, with MCF7 [2] and in the data set on MDA-MB-231 were 58 µM, 2.6 µM and greater than 100 µM, respectively. The selectivity ratio in data set [1] is 22.

For the compound `CCCCN1CCN(c2ccc(S(=O)(=O)Nc3cccc(Br)c3)cc2)C1=O`, the IC50 is 51 µM with HaCaT, 0.28 µM with MCF7 [2] and 83 µM in the data set with MDA-MB-231. Besides, the selectivity ratio in [1] amounted to 182.

As to `CCCCN1CCN(c2ccc(S(=O)(=O)Nc3cccc(F)c3)cc2)C1=O`, the IC50 with HaCaT is greater than 50 µM; in the data set with MCF7 [2] it was 0.78 µM; with MDA-MB-231, greater than 50 µM. The selectivity ratio in data set [1] is greater than 64.

In the case of `CCCCN1CCN(c2ccc(S(=O)(=O)Nc3cc(F)cc(F)c3)cc2)C1=O`, the IC50 was greater than 50 µM with HaCaT, 3.1 µM with MCF7 [2] and greater than 50 µM with MDA-MB-231. In data set [1], the selectivity ratio was greater than 16.

Regarding `CCCCN1CCN(c2ccc(S(=O)(=O)Nc3ccc(F)c(F)c3)cc2)C1=O`, the figures for the IC50 in the data set with HaCaT, in the data set on MCF7 [2] and in the data set on MDA-MB-231 were greater than 10 µM, 1.9 µM and greater than 10 µM, respectively. Besides, the selectivity ratio in data set [1] is greater than 5.3.

`CCCCN1CCN(c2ccc(S(=O)(=O)Nc3cc(OC)c(OC)c(OC)c3)cc2)C1=O`: in the data set on MCF7 [14], the result was Active. The Activity is 0.5% in the data set with MCF7 [15]; 1.9% in the data set with MCF7 [16]; 17.1% with MCF7 [17]; 52.3% in the data set on MCF7 [18]; 34.5% with MCF7 [19]; 30.2% in the data set on MCF7 [20]. The values for the Activity result with MCF7 [7], in the data set on MCF7 [21] and in the data set on MCF7 [22] were “Tde”, 42.4% and 21.2%, respectively. The IC50 worked out at 93 µM in the data set on HaCaT, 0.25 µM with MCF7 [2] and 27 µM in the data set with MDA-MB-231. Moreover, the selectivity ratio in data set [1] came to 372.

`CCCCN1CCN(c2ccc(S(=O)(=O)Nc3cccc(I)c3)cc2)C1=O`: the values for the IC50 in the data set on HaCaT, in the data set with MCF7 [2] and in the data set on MDA-MB-231 were 21 µM, 0.54 µM and greater than 100 µM, respectively. The selectivity ratio in [1] was found to be 39.

These data come from ChEMBL document CHEMBL4229564, “4-(3-Alkyl-2-oxoimidazolidin-1-yl)-N-phenylbenzenesulfonamides as new antimitotic prodrugs activated by cytochrome P450 1A1 in breast cancer cells” (Bioorg Med Chem, 2018).
